The results in this text go back to article PMC11618456 (Nature Communications, 2024).

Each structure is given as a SMILES string.

Data set [1] is described as follows: Metabolic stability in human liver microsomes. The data set is classed as in vitro ADME. The following applies: for Stability in HLM (% remaining) 30 min / Stability in HLM (% remaining) 60 min: 1 mg/mL HLM, 1 mM NADPH, 20 µM compound, mean ± SD. The gist of the method:
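Incubations in 1× PBS held 1 mg/mL HLM, 1 mM NADPH and 20 µM test compound at 37 °C for up to 60 min. Remaining compound was quantified by UPLC-QTOFMS, n = 3 per time point.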
(In general: Liver microsomes are vesicles of endoplasmic reticulum, rich in cytochrome P450 enzymes.)

Another data set is described as follows: Cytotoxicity MTT assay. The data set is classed as cell-based. The following applies: human, A549 cells, CC50, half-cytotoxic concentration, 72 h, MTT; mean ± SD (n ≥ 3). (In general: Tetrazolium dyes change colour on reduction, which living cells bring about.)
Another data set deals with WT mice. The data set can be described thus: Sub-chronic study. The data set is classed as in vivo, mouse. The following applies: 100 mg/kg po, 23 days. Summed up: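 Male wild-type mice aged 8 weeks got vehicle or test compound 100 mg/kg orally for 23 days (n = 4 per group), weighed daily before dosing. On day 24, blood, liver, kidney and spleen were collected for organ/body weight ratios. Serum ALT, AST and ALP were measured by enzymatic kits, and liver histology was assessed.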

The subject of the next data set is ABCB1. Description: Effect on ABCB1. Type of data set: in vivo, mouse. The following applies: WT mice, 100 mg/kg po pretreatment, paclitaxel as substrate.
In another data set the target is T1, ABCG2 (Mus musculus, UniProt Q7TMS5).
T1 sequence (Q7TMS5 1-657): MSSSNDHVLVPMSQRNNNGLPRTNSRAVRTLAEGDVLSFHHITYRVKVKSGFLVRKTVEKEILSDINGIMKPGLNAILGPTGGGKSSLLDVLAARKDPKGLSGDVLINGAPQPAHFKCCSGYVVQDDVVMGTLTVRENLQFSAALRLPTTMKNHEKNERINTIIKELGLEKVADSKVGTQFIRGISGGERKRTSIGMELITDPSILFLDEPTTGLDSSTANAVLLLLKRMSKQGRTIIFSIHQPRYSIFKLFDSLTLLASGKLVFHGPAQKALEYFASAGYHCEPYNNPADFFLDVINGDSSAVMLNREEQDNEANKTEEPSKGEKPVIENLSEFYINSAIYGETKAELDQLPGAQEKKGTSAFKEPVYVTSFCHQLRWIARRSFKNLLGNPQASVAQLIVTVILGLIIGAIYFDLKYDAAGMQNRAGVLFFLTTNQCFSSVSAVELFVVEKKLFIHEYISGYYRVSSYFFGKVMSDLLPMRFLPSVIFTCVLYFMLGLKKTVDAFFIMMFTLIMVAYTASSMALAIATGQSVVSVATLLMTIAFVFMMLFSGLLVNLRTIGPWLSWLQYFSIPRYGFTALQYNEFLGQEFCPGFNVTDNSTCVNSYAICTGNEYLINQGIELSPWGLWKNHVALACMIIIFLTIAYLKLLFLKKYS
Description: PPIX efflux from RBCs of Fech-mut mice. Type of data set: cell-based. The following applies: 10 µM, up to 3 h. The gist of the method:
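Fech-mut mouse RBCs were cultured in phenol-red-free RPMI 1640 at 2 × 10^8 cells/well, 37 °C, gently shaken and light-protected, with or without 10 µM test compound for 1 or 3 h. Medium PPIX was read by fluorescence (ex 405 nm, em 630 nm) and expressed as % of RBC PPIX at time 0. n = 3 mice, duplicate incubations, mean ± SEM.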

The subject of data set [2] is PPIX in serum of Fech-mut mice. The data set can be described thus: PPIX distribution in serum of Fech-mut mice. As to conditions: 100 mg/kg po. The data set is classed as in vivo, mouse.
Data set [3] is described as follows: Pharmacokinetics in WT mice after oral treatment. As to conditions: 100 mg/kg po, Fig. 1d. Type of data set: in vivo, mouse.
Data set [4] deals with Fech-mut mice. Description: EPP-associated phototoxicity in Fech-mut mice after light exposure. Type of data set: in vivo, mouse.
In data set [5] the test system is Fech-mut mice. The data set can be described thus: Safety after short-term treatment. Type of data set: in vivo, mouse. The following applies: 100 mg/kg po, 5 days.
For a further data set, the system named is A549 cells. Description: Cytotoxicity MTT assay. Type of data set: cell-based. The following applies: Table 1.
Another data set in a line: in vitro. As to conditions: Fech-mut (BALB/c background), mouse, serum from Fech-mut mice treated with K31, oral, 100 mg/kg.

The CC50 is the concentration giving 50% cytotoxicity. As for `COc1ccc2c3c([nH]c2c1)[C@H](CC(C)C)N1C(=O)[C@H](CC(=O)NC(C)(C)C)NC(=O)[C@@H]1C3` [K3], in [1], the “Stability in HLM (% remaining) 30 min” value is on record as 74 ± 25 % remaining and the “Stability in HLM (% remaining) 60 min” value stood at 60 ± 3 % remaining. This molecule also registered a CC50 at 72 h in the data set “Cytotoxicity MTT assay” of 58.9 ± 5.3 µM.

`COc1ccc2c3c([nH]c2c1)[C@H](CC(C)C)N1C(=O)[C@H](CC(=O)NC2CCCCC2)NC(=O)[C@@H]1C3` [K23]: in data set [1], the “Stability in HLM (% remaining) 30 min” value turned out to be 45 ± 2 % remaining and the “Stability in HLM (% remaining) 60 min” value is 26 ± 2 % remaining. In the data set “Cytotoxicity MTT assay”, this molecule yielded a half-maximal cytotoxic concentration (CC50) at 72 h of 46.6 ± 0.9 µM.

Molecule `COc1ccc2c3c([nH]c2c1)[C@H](CC(C)C)N1C(=O)[C@H](CC(=O)N2CCCCC2)NC(=O)[C@@H]1C3` [K25] showed a 50% cytotoxic concentration (CC50) at 72 h in “Cytotoxicity MTT assay” of 26.5 ± 2.5 µM.

What is called fraction unbound is the share of the substance not bound to proteins or other matrix. A high value points to weak binding. With `COc1ccc2c3c([nH]c2c1)[C@H](CC(C)C)N1C(=O)[C@H](CC(=O)NC(C)C)NC(=O)[C@@H]1C3` [K31], in the data set on WT mice, the “biomarkers of liver toxicity (ALT, AST, ALP) (in words)” value is listed as “did not alter”; the “growth (body weight gain) (in words)” value is listed as “did not alter”; the “ratios of organ (liver, kidney, and spleen) to body weight (in words)” value is on record as “did not alter”. Further, in the data set on ABCB1, the “inhibitory effect on ABCB1” value is reported as “no inhibitory effect”. The “PPIX release from the RBCs of Fech-mut mice (in words)” value on ABCG2 is “markedly decreased”. Moreover, the “PPIX in serum (in words)” value in data set [2] was “significant decrease”. Also, the “pharmacokinetic profile after oral treatment (in words)” value in [3] is “outstanding pharmacokinetic profiles”. The “withdrawal test: phototoxicity after K31 withdrawal” value in the data set with Fech-mut mice [4] (100 mg/kg po days 1-4, then withdrawn, light continued days 5-8) is “recurrence of light-triggered phototoxicity was observed in the skin of Fech-mut mice from the second day of K31 withdrawal”. The “oxidative stress and inflammation in the skin” value in the data set with Fech-mut mice [4] (100 mg/kg po, light exposure, once daily for 5 days) is “attenuated oxidative stress and inflammation”. For the same molecule, the “light-triggered phototoxicity (gross appearance of the skin)” value in the data set with Fech-mut mice [4] (30 and 100 mg/kg po, once daily for 5 days, both sexes) is listed as “significantly decreased”. Also, in the data set with Fech-mut mice [4] (po pretreatment, light exposure, H&E, Sirius Red), the “histological changes of skin (missing epidermis, damaged subepidermal collagen)” value is on record as “prevented”. Besides, in [1], the “Stability in HLM (% remaining) 30 min” value is listed as 65 ± 3 % remaining and the “Stability in HLM (% remaining) 60 min” value stood at 49 ± 9 % remaining. Moreover, the “metabolic stability (in words)” value in [1] (incubation with human liver microsomes, Fig. 1c) is on record as “significantly improved”. In addition, in the data set on Fech-mut mice [5], the “PPIX levels in the liver (in words)” value is on record as “did not alter”; the “liver damage, alanine aminotransaminase (in words)” value is given as “did not potentiate liver damage”; the “mean corpuscular hemoglobin in blood (in words)” value is “no significant impact”; the “total hemoglobin in blood (in words)” value is given as “no significant impact”. Further, the “morphological changes in the liver and kidney” value with Fech-mut mice [5] (H&E) is listed as “did not cause morphological changes”. In addition, the “cytotoxicity compared with other Ko143 analogs” value in the data set on A549 cells was “less cytotoxic when compared to other Ko143 analogs”. Further, in “Cytotoxicity MTT assay”, the CC50 at 72 h is more than 100 µM. Besides, the fraction unbound at 16 h in “in vitro” is 0.0585.

Regarding `COc1ccc2c3c([nH]c2c1)[C@H](CC(C)C)N1C(=O)[C@H](CC(=O)NCc2ccccc2)NC(=O)[C@@H]1C3` [K33], in [1], the “Stability in HLM (% remaining) 30 min” value is 37 ± 3 % remaining and the “Stability in HLM (% remaining) 60 min” value stood at 18 ± 1 % remaining. Further, it took 31.1 ± 3.7 µM to reach half-maximal cytotoxicity in the data set “Cytotoxicity MTT assay” (CC50 at 72 h).
